Bioassay records: PubChem, several laboratories
This is a sample that favours compounds with a hit; in the whole collection about 2.4% have one here.
CSN deneddyl inh = CSN deneddylation inhibition; Q92905; Purified CSN, SCF-Nedd8-OG deneddylation, fluorescence polarization; inhibition, % at 12.5 µM; 0.38% of 360,000 active; AID 651999;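 active = pattern-corrected inhibition above about 35%, with an unprinted fluorescence ratio check between 0.5 and 1.5, limit read from the data, passing the limit was not always enough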;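 also: 0% = enzyme with substrate and 100% = substrate without enzyme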
Target sequence (Q92905 whole entry, looked up, one chain of several): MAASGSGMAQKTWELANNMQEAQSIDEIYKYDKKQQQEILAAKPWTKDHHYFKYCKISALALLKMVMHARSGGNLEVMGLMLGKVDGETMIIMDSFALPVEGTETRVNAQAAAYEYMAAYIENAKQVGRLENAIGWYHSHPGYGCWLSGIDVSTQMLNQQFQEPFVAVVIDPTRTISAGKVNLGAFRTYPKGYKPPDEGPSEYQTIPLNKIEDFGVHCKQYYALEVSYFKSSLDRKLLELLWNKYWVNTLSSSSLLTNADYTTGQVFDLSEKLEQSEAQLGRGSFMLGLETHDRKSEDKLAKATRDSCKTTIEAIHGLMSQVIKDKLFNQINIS
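assay system = purified human Csn5 enzyme expressed in HEK293T cells | amount = 0.24 nM enzyme | buffer or medium = Tris/NaCl/DTT buffer, pH 7.5 | reagent = 10 nM SCFSkp2-Nedd8OG | compound = one concentration, 12.5 µM, 0.25% DMSO | times = 90 min reaction at room temperature | signal = FP | read-out basis = % inhibition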
HNF4A DNA FP = change in binding of human HNF4 alpha to DNA; P41235; HNF4a-FITC DNA binding, fluorescence polarization, 1 h; activity change, % at 10 µM; 0.3% of 360,000 active; in the data active = activity change above about 30%, passing the limit was not always enough
Rin1-Abl PPI inh = inhibitors of human Rin1-Abl protein interaction. P00519+Q13671. inhibition, % at 7.35 µM. AID 588664. 0.4% of 360,000 active. TR-FRET Rin1/Abl binding, biochemical; in the data active = inhibition above about 5%, passing the limit was not always enough
TPT1 inh = inhibitors of Candida albicans tRNA 2'-phosphotransferase TPT1; inhibition, % at 5 µM; 0.81% of 300,000 active; recombinant caTPT1, FP RNA substrate dephosphorylation;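 active = inhibition above the mean of all tested compounds plus 3 SD, set per screening campaign, cut at about 24% in these data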;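 also: plate controls were DMSO alone for no effect and ferristatin control at 100 nM for full effect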
Rpn11 inh = inhibitors of human proteasome Rpn11 | O00487 | human 26S proteasome, Ub4-pepOG fluorescence polarization; 20S core pre-blocked with epoxomicin | inhibition, % at 20 µM | 0.59% of 360,000 active | AID 588493;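 active = inhibition at 20 µM, scaled to each plate's controls, above about 33%, limit read from the data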
Neddyl block = inhibitors of human cullin neddylation. inhibition, % at 25 µM. TR-FRET cullin neddylation, biochemical. P61081+Q13564. AID 651699. 0.58% of 360,000 active; in the data active = inhibition above about 36%
caTPT1 confirm = TPT1 (C. albicans) inhibition, confirmation; 74% of 2,400 active; AID 2149; shares compounds with TPT1 inh; inhibition, % at 5 µM; recombinant caTPT1, fluorescence polarization, RNase T1 coupled;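 active = inhibition above the primary screen limit, the mean inhibition of all tested compounds plus 3 SD, cut at about 25% in these data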
RNase T1 counter = RNase T1 inhibition in TPT1 counter-screen | shares compounds with TPT1 inh | 83% of 2,400 active | AID 2153 | RNase T1 cleavage, fluorescence polarization, 1536-well | inhibition, % at 5 µM;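 active = inhibition above the solvent-only control well mean plus 3 SD, limit set per screening run, cut at about 23% in these data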;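 also: plate controls were DMSO wells with enzyme for no effect and wells without RNase T1 for full effect; inhibitors block cleavage so intact labeled substrate keeps polarization high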
Target sequence (P00651 whole entry, looked up): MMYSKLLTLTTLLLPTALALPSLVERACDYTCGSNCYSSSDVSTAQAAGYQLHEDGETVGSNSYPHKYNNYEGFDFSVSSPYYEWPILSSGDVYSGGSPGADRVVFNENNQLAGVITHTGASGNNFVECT
* hit, by the source's call; i = inactive; · = not tested or not shown; + = active, no number.

SMILES	CSN deneddyl inh	HNF4A DNA FP	Rin1-Abl PPI inh	TPT1 inh	Rpn11 inh	Neddyl block	caTPT1 confirm	RNase T1 counter
Cc1cccc(NC(=O)C(=O)NCCCc2ccccc2)c1	·	·	·	-3	·	·	·	·
COc1ccc(Cl)cc1NC(=O)CN(C)C(=O)CCc1nc2ccccc2c(=O)[nH]1	3	3	3	·	-9	3	·	·
COc1ccc(O)c(C(=O)c2cc(C#N)c(=O)n(Cc3ccccc3)c2)c1	-10	0	3	4	5	-18	·	·
CC(C)CN1C(=O)/C(=C(/C#N)C(=O)NC2CCCCC2)c2ccccc21	-6	2	1	1	4	-3	·	·
OC1CCCN(CC(O)COC(c2ccccc2)c2ccccc2)C1 (configuration not stated)	3	-1	-2	29*	-2	-1	1	2
CCOc1ccc2c(c1)OC(c1ccccc1)(C(F)(F)F)NC2=O (configuration not stated)	1	-3	5	-2	0	7	·	·
COc1ccc2ccc3c(c2c1)N=CC1(O3)N(C)c2ccccc2C1(C)C (configuration not stated)	5	0	6	-4	-1	43*	·	·
Cc1cccc(C)c1-n1nnnc1-c1nc2ccccc2[nH]c1=O	-3	4	·	·	·	33	·	·
CCCc1cc2c(=O)n(NC(=O)c3nn(C)cc3[N+](=O)[O-])c(C)nc2s1	-2	1	-1	57*	-1	-1	4	5
COc1ccc(Cl)cc1NC(=O)CN(C)C(=O)Cn1cnnn1	3	1	1	·	0	-5	·	·
O=c1[nH]c2ccccc2nc1/C=C/c1ccc(F)cc1	18	44*	-1	57*	·	23	74*	83*
Nc1ccc2c(c1)C/C(=C/c1ccco1)C2=O	56	-37	2	26*	-20	19	-3	10
O=C(c1ccc(CS(=O)Cc2ccccc2Cl)o1)N1CCN(C2CCCCC2)CC1 (configuration not stated)	-5	-2	-3	117*	-7	4	7	4
COc1ccc(C(=O)c2sc3nc(-c4ccccc4)ccc3c2N)cc1OC	17	69*	-3	91*	30	29	88*	94*
FC(F)(F)c1cc(-c2ccccc2)nc(-n2cc(Cl)cn2)n1	4	-1	-3	-3	1	-1	·	·
c1ccc(-c2nc(N3CCCC3)nc3ccccc23)cc1	0	-2	2	-1	5	27	·	·
Cc1ccc(N=Cc2nc(/C=C/c3cccc([N+](=O)[O-])c3)oc2O)cc1	1	7	0	28*	8	-13	39*	51*
C=CCn1cc(/C=C/c2cc[n+](C)cc2)c2ccccc21	-47	86	-76	46*	·	-88	55*	59*
Cc1ccc(S(=O)(=O)NCc2ccc(C(=O)N3CCCC3)cc2)cc1	4	4	2	33*	-2	3	6	10
CCOC(=O)C1CCN(C(=O)COC(=O)c2oc3ccccc3c2C)CC1	4	1	-2	0	-1	12	·	·
CCN(CC)c1ccc2cc(C=O)c(=O)oc2c1	-73	14	-44	121*	·	24	102*	101*
Cc1ncc(NS(=O)(=O)c2ccc(N)cc2)nc1C	-3	-2	0	·	-2	1	·	·
COc1ccc(/C=C2\SC(N)=NC2=O)cc1Br	9	9	-3	7	6	-15	·	·
NC(=O)c1c(NC(=O)c2c(F)cccc2F)sc2c1CCN(Cc1ccccc1)C2	13	6	0	36*	30	·	14	23*
Cc1cc(N2CCOCC2)ccc1/C=C1\SC(=O)N(C(C)C)C1=O	4	14	4	37*	26	7	52*	64*
SMILES	CSN deneddyl inh	HNF4A DNA FP	Rin1-Abl PPI inh	TPT1 inh	Rpn11 inh	Neddyl block	caTPT1 confirm	RNase T1 counter
CC1(c2ccc(Cl)cc2)NC(=O)N(CC(=O)N2CCN(S(=O)(=O)c3ccccc3)CC2)C1=O (configuration not stated)	-4	2	0	-3	-2	5	·	·
COc1cc(-c2nc(CN3CCN(C(=O)c4ccco4)CC3)c(C)o2)ccc1F	5	-8	5	0	1	13	·	·
CCOc1cc(/C=C2\N=C(SC(C)C(N)=O)N(c3ccc(OC(F)F)cc3)C2=O)ccc1O (configuration not stated)	104	130	-1	101*	·	-18	117*	113*
N#C/C(=C\c1ccc(N2CCOCC2)o1)c1ccccc1	8	78*	3	67*	·	6	138*	137*
O=C1C=C(c2cc3ccccc3s2)CCC1	-3	-6	-3	-2	-2	-18	·	·
CCC(C)N1C(=O)/C(=C/c2c(NCCCOC(C)C)nc3c(C)cccn3c2=O)SC1=S (configuration not stated)	-78	2	-2	151*	7	-44	165*	156*
O=C(Cn1nc(-c2ccccc2F)ccc1=O)Nc1ccc(S(=O)(=O)N2CCCCCC2)cc1	-2	-3	-3	4	7	-10	·	·
Cc1nnc(N2CCOCC2)c2nn(-c3cccc(Cl)c3)c(C)c12	11	21	-2	28*	·	31	69*	76*
COc1cc(OC)c(OC)cc1/C=C/C(=O)c1ccc(NS(=O)(=O)c2ccc(C)cc2)cc1	32	35	0	78*	·	5	86*	95*
CC(C(=O)Nc1ccc(F)c(F)c1F)N(C)Cc1cccs1 (configuration not stated)	0	2	3	-2	1	-1	·	·
CC1N(C)c2cccc3cccc(c23)N1C	3	32	-5	32*	71*	·	6	7
O=C(Nc1nc2ccccc2s1)c1ccc(Cl)s1	-2	-4	-5	5	-6	21	·	·
CS(=O)(=O)c1ccc(Cl)c(NC(=O)CNC(=O)c2ccc3c(c2)OCO3)c1	3	-4	0	·	-6	1	·	·
CC(=O)c1c(N2CCN(c3ccccc3)CC2)nc(=S)n(-c2ccccc2)c1C	15	13	-12	78*	33	-10	26*	35*
Cc1ccc(S(=O)(=O)c2cc(C#N)c(=O)[nH]c2N)cc1	12	10	3	33*	22	33	23	29*
COc1ccc(Br)cc1/C=N/NC(=O)c1ccc2nc[nH]c2c1	4	1	-4	-3	2	-21	·	·
COCCN(C(=O)COC(=O)c1ccc2[nH]c(C)c(C)c2c1)c1c(N)n(Cc2ccccc2)c(=O)[nH]c1=O	4	11	-1	28*	23	32	60*	71*
COc1ccccc1N(C(=O)c1snc(C(N)=O)c1N)C(C(=O)NCCC(C)C)c1ccco1 (configuration not stated)	0	2	0	-1	-4	·	·	·
CSC[C@H]1CN(c2ccccc2)C(=O)[C@@H]1CC(=O)Nc1ccc(Br)cc1	1	4	-5	·	1	-7	·	·
O=c1nc(/C=C/c2ccc(-c3ccc(F)cc3)o2)cc(C(F)(F)F)[nH]1	·	·	·	110*	·	·	106*	106*
